In ChEMBL document CHEMBL3877296, “Design, synthesis, and biological evaluation of novel alkylsulfanyl-1,2,4-triazoles as cis-restricted combretastatin A-4 analogues” (Eur J Med Chem, 2017):

Key:
[1] = Cytotoxicity against human HepG2 cells assessed as growth inhibition after 48 hrs by MTT assay; type: functional, cell-based; details: HepG2, 48 h
In short: (§1)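 Cells were kept in DMEM with 10% FBS and seeded at 5000 cells/well, then attached for 24 h at 37 °C. Compounds came from 20 mM DMSO stocks, serially diluted in medium, with 0.1% DMSO as vehicle control. After 48 h at 37 °C, MTT (5 mg/mL) was added for 4 h, formazan dissolved in DMSO and A570 read. IC50 was fitted from % inhibition versus control, mean of three independent experiments.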

[2] = Cytotoxicity against human PC3 cells assessed as growth inhibition after 48 hrs by MTT assay; type: functional, cell-based; details: PC-3, 48 h; in short: as §1
[3] = Cytotoxicity against human HT-29 cells assessed as growth inhibition after 48 hrs by MTT assay; type: functional, cell-based; details: HT-29, 48 h; in short: as §1
[4] = Cytotoxicity against human HCT116 cells assessed as growth inhibition after 48 hrs by MTT assay; type: functional, cell-based; details: HCT-116, 48 h; in short: as §1
Sus scrofa = species: Sus scrofa; experiment: Inhibition of porcine brain tubulin polymerization at 10 uM in presence of GTP by spectrophotometric method relative to control
In short: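 Tubulin was purified from pig brain microtubule protein by three temperature-driven assembly/disassembly cycles, then phosphocellulose chromatography. Polymerization ran in PEM buffer (100 mM PIPES, 1 mM MgCl2, 1 mM EGTA) with 1 mM GTP and 5% glycerol at 37 °C, followed by light scattering at 340 nm. Percent inhibition came from plateau absorbance, with a DMSO negative control and a CA-4 reference run the same day.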

[5] = Cell cycle arrest in human PC3 cells assessed as G0/G1 phase accumulation at 3 uM after 12 hrs by propidium iodide staining based flow cytometry (reference value: 51.58%); type: functional; details: PC-3
In short: (§2)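 PC-3 cells were grown overnight in dishes to about 70% confluence, then exposed to three compound concentrations. Cells were trypsinized, washed in PBS, fixed overnight in 75% ice-cold ethanol, RNase-treated at 37 °C for 30 min, and stained with propidium iodide. Phase percentages (sub-G1, G0/G1, S, G2/M) were read by flow cytometry against untreated cells.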

[6] = Cell cycle arrest in human PC3 cells assessed as G0/G1 phase accumulation at 12 uM after 12 hrs by propidium iodide staining based flow cytometry (reference value: 51.58%); type: functional; details: PC-3; in short: as §2
[7] = Cell cycle arrest in human PC3 cells assessed as G2/M phase accumulation at 12 uM after 12 hrs by propidium iodide staining based flow cytometry (reference value: 15.81%); type: functional; details: PC-3; in short: as §2
[8] = Cell cycle arrest in human PC3 cells assessed as G2/M phase accumulation at 6 uM after 12 hrs by propidium iodide staining based flow cytometry (reference value: 15.81%); type: functional; details: PC-3; in short: as §2
[9] = Cell cycle arrest in human PC3 cells assessed as subG1 phase accumulation at 3 uM after 12 hrs by propidium iodide staining based flow cytometry (reference value: 0.29%); type: functional; details: PC-3; in short: as §2
[10] = Cell cycle arrest in human PC3 cells assessed as G2/M phase accumulation after 48 hrs by propidium iodide staining based flow cytometry; type: functional; details: PC-3; in short: as §2
[11] = Cell cycle arrest in human PC3 cells assessed as S phase accumulation at 6 uM after 12 hrs by propidium iodide staining based flow cytometry (reference value: 31.7%); type: functional; details: PC-3; in short: as §2
[12] = Cell cycle arrest in human PC3 cells assessed as G2/M phase accumulation at 3 uM after 12 hrs by propidium iodide staining based flow cytometry (reference value: 15.81%); type: functional; details: PC-3; in short: as §2
[13] = Cell cycle arrest in human PC3 cells assessed as subG1 phase accumulation at 6 uM after 12 hrs by propidium iodide staining based flow cytometry (reference value: 0.29%); type: functional; details: PC-3; in short: as §2
[14] = Cell cycle arrest in human PC3 cells assessed as S phase accumulation at 12 uM after 12 hrs by propidium iodide staining based flow cytometry (reference value: 31.7%); type: functional; details: PC-3; in short: as §2
[15] = Cell cycle arrest in human PC3 cells assessed as subG1 phase accumulation at 12 uM after 12 hrs by propidium iodide staining based flow cytometry (reference value: 0.29%); type: functional; details: PC-3; in short: as §2
[16] = Cell cycle arrest in human PC3 cells assessed as S phase accumulation at 3 uM after 12 hrs by propidium iodide staining based flow cytometry (reference value: 31.7%); type: functional; details: PC-3; in short: as §2
[17] = Cell cycle arrest in human PC3 cells assessed as G0/G1 phase accumulation at 6 uM after 12 hrs by propidium iodide staining based flow cytometry (reference value: 51.58%); type: functional; details: PC-3; in short: as §2

inhibition (Sus scrofa) | SMILES | IC50 [1] | IC50 [2] | IC50 [3] | IC50 [4] | also measured
16% | COc1cc(-c2nnc(SCC(=O)c3ccccc3)n2-c2ccc(N(C)C)cc2)cc(OC)c1OC | 18.9 µM | 38.6 µM | 45.1 µM | 42.5 µM | –
15% | COc1ccc(-n2c(SCc3ccc(C)cc3)nnc2-c2cc(OC)c(OC)c(OC)c2)cc1 | 31.6 µM | 56.5 µM | > 60 µM | 33.3 µM | –
31% | COc1ccc(-n2c(SCC(=O)Nc3ccc(Cl)cc3)nnc2-c2cc(OC)c(OC)c(OC)c2)cc1 | > 60 µM | 6.29 µM | 58 µM | > 60 µM | Activity [5]: 48%; Activity [6]: 37.8%; Activity [7]: 34.8%; Activity [8]: 24.2%; Activity [9]: 0.43%; Activity [10]: Dose-dependent effect; Activity [11]: 31.7%; Activity [12]: 20.1%; Activity [13]: 0.62%; Activity [14]: 27.1%; Activity [15]: 0.37%; Activity [16]: 30.8%; Activity [17]: 46%
12% | COc1ccc(-n2c(SCC(=O)c3ccc(F)cc3)nnc2-c2cc(OC)c(OC)c(OC)c2)cc1 | 10.7 µM | 58.2 µM | 42.5 µM | > 60 µM | –
36% | COc1ccc(-n2c(SCC(=O)C3CC3)nnc2-c2cc(OC)c(OC)c(OC)c2)cc1 | > 60 µM | 37.2 µM | > 60 µM | > 60 µM | –
49% | COc1ccc(CSc2nnc(-c3cc(OC)c(OC)c(OC)c3)n2-c2ccc(N(C)C)cc2)cc1 | > 60 µM | > 60 µM | > 60 µM | 1.15 µM | –
29% | COc1ccc(CSc2nnc(-c3cc(OC)c(OC)c(OC)c3)n2-c2ccc(OC)cc2)cc1 | 41.1 µM | 40.3 µM | > 60 µM | 49.6 µM | –
16% | COc1ccc(-n2c(SCc3ccccc3)nnc2-c2cc(OC)c(OC)c(OC)c2)cc1 | > 60 µM | 34.1 µM | > 60 µM | 42.4 µM | –

The remaining lines, values behind:

SMILES | inhibition (Sus scrofa) | IC50 [1] | IC50 [2] | IC50 [3] | IC50 [4] | also measured
COc1cc(-c2nnc(S)n2-c2ccc(N(C)C)cc2)cc(OC)c1OC | – | > 60 µM | > 60 µM | > 60 µM | > 60 µM | –
COc1cc(-c2nnc(SC)n2-c2ccc(N(C)C)cc2)cc(OC)c1OC | – | > 60 µM | > 60 µM | > 60 µM | > 60 µM | –
COc1ccc(-n2c(S)nnc2-c2cc(OC)c(OC)c(OC)c2)cc1 | – | 57.5 µM | > 60 µM | > 60 µM | > 60 µM | –
COc1ccc(/C=C\c2cc(OC)c(OC)c(OC)c2)cc1O [COMBRETASTATIN A4] | 80% | 5.29 µM | 22 µM | 1.96 µM | 6.1 µM | –
COc1ccc(-n2c(SCC(=O)c3ccc4ccccc4c3)nnc2-c2cc(OC)c(OC)c(OC)c2)cc1 | – | > 60 µM | > 60 µM | 53.4 µM | > 60 µM | –
COc1ccc(C(=O)CSc2nnc(-c3cc(OC)c(OC)c(OC)c3)n2-c2ccc(N(C)C)cc2)cc1O | – | > 100 µM | > 100 µM | > 60 µM | > 100 µM | –
CCOC(=O)CSc1nnc(-c2cc(OC)c(OC)c(OC)c2)n1-c1ccc(N(C)C)cc1 | – | > 60 µM | > 60 µM | 28.8 µM | > 60 µM | –
COc1ccc(-n2c(SCC(=O)c3ccc(OC)c(O)c3)nnc2-c2cc(OC)c(OC)c(OC)c2)cc1 | – | > 60 µM | > 60 µM | > 60 µM | > 60 µM | –
